Results reported in ChEMBL document CHEMBL1649253, “New approach for drug susceptibility testing: monitoring the stress response of mycobacteria” (2009).
In brackets after ≈: the same amount, converted by molar mass.

Columns and labels:
[1] = tested on: Mycobacterium tuberculosis; assay: Antibacterial activity against Mycobacterium tuberculosis H37Ra by 7H11 agar plate method
[2] = tested on: Mycobacterium tuberculosis; assay: Antibacterial activity against Mycobacterium tuberculosis H37Ra by BACTEC MGIT 960 method; format: functional
[3] = tested on: Mycobacterium tuberculosis; assay: Antibacterial activity against Mycobacterium tuberculosis H37Ra by broth microdilution method; format: functional
Method in brief: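 Broth microdilution in supplemented 7H9 (complete) medium with twofold drug dilutions. Inoculum 10^6 CFU/ml from cultures grown at 37°C to mid- or late-log phase. Incubated 21 days at 37°C, then turbidity inspected by eye against drug-free controls. MIC is the lowest concentration with no visible growth.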

[4] = tested on: Mycobacterium tuberculosis; assay: Antibacterial activity against Mycobacterium tuberculosis H37Ra by BACTEC method; format: functional
[5] = tested on: Mycobacterium tuberculosis; assay: Antibacterial activity against Mycobacterium tuberculosis H37Ra by 7H10 agar plate method; format: functional
[6] = tested on: Mycobacterium tuberculosis; assay: Antibacterial activity against Mycobacterium tuberculosis H37Ra by 7H9 broth dilution method; format: functional

Row | Structure (SMILES) | MIC [1] [µg/mL] | MIC [2] [µg/mL] | MIC [3] [µg/mL] | MIC [4] [µg/mL] | MIC [5] [µg/mL] | MIC [6] [µg/mL]
1 | NC(=O)c1cnccn1 [PYRAZINAMIDE] | 50 (≈ 406 µM) | 20 (≈ 162 µM) | 50 (≈ 406 µM) |  |  | 
2 | NNC(=O)c1ccncc1 [ISONIAZID] |  |  | 0.2 (≈ 1.46 µM) | 0.03 (≈ 0.219 µM) | 0.2 (≈ 1.46 µM) | 0.25 (≈ 1.82 µM)
3 | CC[C@@H](CO)NCCN[C@@H](CC)CO [ETHAMBUTOL] |  |  | 5 (≈ 24.5 µM) |  | 5 (≈ 24.5 µM) | 2 (≈ 9.79 µM)
4 | CO[C@H]1/C=C/O[C@@]2(C)Oc3c(C)c(O)c4c(O)c(c(/C=N/N5CCN(C)CC5)c(O)c4c3C2=O)NC(=O)/C(C)=C\C=C\[C@H](C)[C@H](O)[C@@H](C)[C@@H](O)[C@@H](C)[C@H](OC(C)=O)[C@@H]1C [RIFAMPIN] |  |  | 0.2 (≈ 0.243 µM) | 0.25 (≈ 0.304 µM) | 0.2 (≈ 0.243 µM) | 0.125 (≈ 0.152 µM)
